Laboratory results from article PMC6106105 (Journal of the Endocrine Society, 2018).
Read-outs that look alike come from different tables or passages of the source. Numbered stars: 1 amine (or outer) side, 2 acyl side, 3 side chain; on linkers, the order of the positions; unused ones are H or OH. Square brackets hold non-standard residues; d marks the D form. Side chains are listed from the residue outwards. Peptide text beside a SMILES is read from it. * marks the point of attachment. Ethylenediamine = C(CN[*:2])N[*:1]; Hyp = O=C(O)[C@@H]1C[C@@H](O)CN1; Phg = N[C@H](C(=O)O)c1ccccc1; CO = O=C([*:1])[*:2]; Bn = c1ccc(C*)cc1

Columns and labels:
rat Sstr2A [1] = target: T1, rat Sstr2A (Rattus norvegicus, UniProt P30680); assay type: cell-based; conditions: for Emax: read-out: cAMP Emax
T1 sequence (P30680 whole entry): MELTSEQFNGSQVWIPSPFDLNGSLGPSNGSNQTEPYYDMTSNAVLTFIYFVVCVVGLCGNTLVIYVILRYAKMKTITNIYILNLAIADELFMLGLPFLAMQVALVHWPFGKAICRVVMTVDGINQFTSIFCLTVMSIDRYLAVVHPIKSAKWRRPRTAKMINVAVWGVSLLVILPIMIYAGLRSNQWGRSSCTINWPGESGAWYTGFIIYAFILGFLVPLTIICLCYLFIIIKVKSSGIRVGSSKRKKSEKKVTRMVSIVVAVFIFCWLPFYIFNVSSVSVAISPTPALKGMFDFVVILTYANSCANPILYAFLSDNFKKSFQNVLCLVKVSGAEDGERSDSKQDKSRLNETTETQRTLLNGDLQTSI

rat Sstr2A [2] = target: T1, rat Sstr2A; assay: Membrane potential; assay type: cell-based; conditions: read-out: Hyperpolarization Emax
rat Sstr2A [3] = target: T1, rat Sstr2A; assay: Sstr2A receptor internalization, cell surface ELISA in GH12C1-Sstr2A cells; assay type: cell-based; conditions: for Emax: read-out: Internalization Emax
GH4C1 cells = assay: Membrane potential; assay type: cell-based, rat; conditions: for hyperpolarization response (agonist, in words): 100 nM (Fig. 3A)
In short: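 Rat GH4C1 cells grown in F12 with 12.5% horse serum and 2.5% FBS, plated 150,000/well on poly-D-ornithine. Loaded 30 min with FLIPR Membrane Potential blue dye in HEPES-buffered saline, pH 7.4, then equilibrated 15 min at 37°C. After 30 s baseline, agonist was added and fluorescence read for 180 s (ex 530/em 565 nm). Output was F1/F0 minus control trace, averaged over three wells.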

Row | Compound | Emax (rat Sstr2A [1]) [%] | Emax at 0.1 µM (rat Sstr2A [2]) [%] | Emax (rat Sstr2A [3]) [%] | hyperpolarization response (agonist, in words) (GH4C1 cells) | other results
1 | C[C@H](N)C(=O)NCC(=O)N[C@H]1CSSC[C@@H](C(=O)O)NC(=O)[C@H](CO)NC(=O)[C@H]([C@@H](C)O)NC(=O)[C@H](Cc2ccccc2)NC(=O)[C@H]([C@@H](C)O)NC(=O)[C@H](CCCCN)NC(=O)[C@H](Cc2c[nH]c3ccccc23)NC(=O)[C@H](Cc2ccccc2)NC(=O)[C@H](Cc2ccccc2)NC(=O)[C@H](CC(N)=O)NC(=O)[C@H](CCCCN)NC1=O [SS14, Somatostatin] | 100 | 100 | 100 |  | 
2 | NCCCC[C@@H]1NC(=O)[C@@H](Cc2c[nH]c3ccccc23)NC(=O)[C@H](c2ccccc2)NC(=O)[C@@H]2C[C@@H](OC(=O)NCCN)CN2C(=O)[C@H](Cc2ccccc2)NC(=O)[C@H](Cc2ccc(OCc3ccccc3)cc2)NC1=O [SOM230, pasireotide diaspartate] (cyclo([Hyp]([CO-Ethylenediamine])[Phg][dW]KY(Bn)F); ring closure inferred) | 100 |  | 5 |  | EC50 (rat Sstr2A [1]): 0.058 ± 0.007 µM; Emax at 1 µM (rat Sstr2A [2]): 5%; Kd (rat Sstr2A [3]): 0.243 ± 0.063 µM; shift in SS14 potency for receptor internalization after SOM230 pretreatment (Schild-plot analysis) (rat Sstr2A [3]; SOM230 2 µM, 5-minute pretreatment, kept present throughout): 8.7 fold
3 | Des-AA^1,2,5-[DTrp^8,IAmp^9,^125ITyr^11]-Cbm-SRIF [Rivier #27] |  |  |  | largely ineffective | 
4 | H-p-Chloro-Phe-D-Cys-β-(3-pyridyl)-Ala-D-Trp-Lys-tBu-Gly-Cys-2-Nal-NH2 trifluoroacetate salt [PRL-2915] |  |  |  |  | effect on hyperpolarization response produced by SS14 (GH4C1 cells; PRL-2915 (1 µM), SS14 (1 µM), 15 minutes pretreatment): eliminated most of the hyperpolarization response
5 | C[C@@H](O)[C@@H]1NC(=O)[C@H](CCCCN)NC(=O)[C@@H](Cc2c[nH]c3ccccc23)NC(=O)[C@H](Cc2ccccc2)NC(=O)[C@@H](NC(=O)[C@H](N)Cc2ccccc2)CSSC[C@@H](C(=O)N[C@H](CO)[C@@H](C)O)NC1=O [Octreotide, octreotide] | 100 | 107 | 100 | equivalent to that of SS14 | 
